Test results: ChEMBL document CHEMBL1128256, “Synthesis, biological evaluation, and structure analysis of a series of new 1,5-anhydrohexitol nucleosides” (J Med Chem, 1995)
In brackets after ≈: the same amount, converted by molar mass.

Assays:
HEL [1] = assay: Tested for the cytotoxic concentration, required to reduce cell growth by 50% in human embryonic lung (HEL) cells.; assay type: functional
In short: (§1)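 Virus plaque formation assay in human embryonic lung (HEL) cells seeded in 96-well trays. Targets were TK+ VZV (Oka, YS), TK- VZV (07/1, YS/R) and CMV (AD169, Davis). Value is the concentration that reduces plaque number by 50%. Cytotoxicity in HEL cells was taken as the concentration that reduces cell growth by 50%.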

HEL [2] = assay: Tested for the inhibitory concentration required to reduce TK+ Varicella-Zoster virus (TK+ VZV) strain YS plaque formation by 50%; assay type: functional, cell-based; settings: Homo sapiens
HEL [3] = assay: Tested for the inhibitory concentration required to reduce cytomegalovirus (CMV) strain Davis plaque formation by 50%.; assay type: functional, cell-based; settings: Homo sapiens; in short: as §1
HEL [4] = assay: Tested for the inhibitory concentration required to reduce TK+ Varicella-Zoster virus (TK+ VZV) strain OKA plaque formation by 50%.; assay type: functional, cell-based; settings: Homo sapiens
HEL [5] = assay: Tested for the inhibitory concentration required to reduce thymidine kinase deficient Varicella-Zoster virus (TK- VZV) strain 07/1 plaque formation by 50%.; assay type: functional, cell-based; settings: Homo sapiens
E6SM [6] = assay: Tested for the minimum inhibitory concentration required to reduce herpes simplex virus type 1 (TK- / TK+ HSV-1) strain VMW-1837 induced cytopathogenicity by 50%.; assay type: functional; settings: Homo sapiens
In short: (§2)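 Inhibition of virus-induced cytopathogenicity in human embryonic skin-muscle (E6SM) fibroblasts seeded in 96-well trays. Viruses were HSV-1 (KOS, F, McIntyre), TK- HSV-1 B2006, TK-/TK+ HSV-1 clinical isolate VMW-1837 and HSV-2 (G, 196, Lyons). […] MCC is the lowest concentration giving microscopically detectable alteration of normal cell morphology; highest concentration tested was 400 µg/mL.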

HEL [7] = assay: Tested for the inhibitory concentration required to reduce cytomegalovirus (CMV) strain AD-169 plaque formation by 50%.; assay type: functional, cell-based; settings: Homo sapiens; in short: as §1
E6SM [8] = assay: Tested for the minimum inhibitory concentration required to reduce herpes simplex virus type 2 (HSV-2) strain 196 induced cytopathogenicity by 50%.; assay type: functional; settings: Homo sapiens; in short: as §2
E6SM [9] = assay: Tested for the minimum inhibitory concentration required to reduce herpes simplex virus type 2 (HSV-2) strain G induced cytopathogenicity by 50%.; assay type: functional; settings: Homo sapiens; in short: as §2
E6SM [10] = assay: Tested for the minimum inhibitory concentration required to reduce herpes simplex virus type 2 (HSV-2) strain Lyons induced cytopathogenicity by 50%.; assay type: functional; settings: Homo sapiens; in short: as §2
E6SM [11] = assay: Tested for the minimum inhibitory concentration required to reduce thymidine kinase deficient herpes simplex virus type 1 (TK- HSV-1) strain B2006 induced cytopathogenicity by 50%.; assay type: functional; settings: Homo sapiens; in short: as §2
E6SM [12] = assay: Tested for the minimum inhibitory concentration required to reduce herpes simplex virus type 1 (HSV-1) strain McIntyre induced cytopathogenicity by 50%.; assay type: functional; settings: Homo sapiens; in short: as §2
HEL [13] = assay: Tested for the inhibitory concentration required to reduce thymidine kinase deficient Varicella-Zoster virus (TK- VZV) strain YS/R plaque formation by 50%.; assay type: functional, cell-based; settings: Homo sapiens
E6SM [14] = assay: Tested for the minimum inhibitory concentration required to reduce herpes simplex virus type 1 (HSV-1) strain F induced cytopathogenicity by 50%.; assay type: functional; settings: Homo sapiens; in short: as §2
E6SM [15] = assay: Tested for the minimum inhibitory concentration required to reduce herpes simplex virus type 1 (HSV-1) strain KOS induced cytopathogenicity by 50%.; assay type: functional; settings: Homo sapiens; in short: as §2
E6SM [16] = assay: Tested for the minimum cytotoxic concentration required to cause a microscopically detectable alteration of normal cell morphology in human embryonic skin muscle (E6SM) fibroblast cell cultures.; assay type: functional; in short: as §2
E6SM [17] = assay: Tested for the minimum inhibitory concentration required to reduce herpes simplex virus type 1 (TK+ / TK- HSV-1) strain VMW-1837 induced cytopathogenicity by 50%.; assay type: functional; settings: Homo sapiens; in short: as §2
E6SM [18] = assay: Tested for the minimum inhibitory concentration required to reduce vaccinia virus(VV) induced cytopathogenicity by 50%.; assay type: functional; settings: Homo sapiens
E6SM [19] = assay: Tested for the minimum inhibitory concentration required to reduce thymidine kinase deficient herpes simplex virus type 1 (TK- / TK+ HSV-1) strain VMW-1837 induced cytopathogenicity by 50%.; assay type: functional; settings: Homo sapiens; in short: as §2
Mus musculus = species on record: Mus musculus; assay: Inhibition constant assumed to reflect the affinity for the transport site in mouse erythrocytes; assay type: functional
In short: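 Thymidine influx competition in erythrocytes from male B6D2F1 mice, 10% hematocrit in buffered saline, room temperature. [methyl-3H]thymidine at 0.1, 0.2, 0.5 and 1 mM, alone or with inhibitor at 0.053–1.05 mM. Influx stopped after 3 s with NBMPR. Pellets extracted in 5% perchloric acid and counted by scintillation. Zero-time trapping subtracted. Duplicate samples. Ki from Dixon plot.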

E6SM [20] = assay: Tested for the minimum inhibitory concentration required to reduce vesicular stomatitis virus(VSV) induced cytopathogenicity by 50%; assay type: functional; settings: Homo sapiens
HEL [21] = assay: Tested for the inhibitory concentration required to reduce thymidine kinase plus Varicella-Zoster virus (TKplus VZV) strain OKA plaque formation by 50%.; assay type: functional, cell-based; settings: Homo sapiens; in short: as §1

SMILES	CC50 (HEL [1])	IC50 (HEL [2])	IC50 (HEL [3])	IC50 (HEL [4])	IC50 (HEL [5])	MIC (E6SM [6])	IC50 (HEL [7])	MIC (E6SM [8])	MIC (E6SM [9])	MIC (E6SM [10])	MIC (E6SM [11])	MIC (E6SM [12])	IC50 (HEL [13])	MIC (E6SM [14])	MIC (E6SM [15])	MCC (E6SM [16])	MIC (E6SM [18])	MIC (E6SM [20])	further results
O=c1[nH]c(=O)n(C2COC(CO)C(O)C2)cc1/C=C/Br (centres undefined)	50 mg/L (≈ 144 µM)	1.4 mg/L (≈ 4.03 µM)	23 mg/L (≈ 66.3 µM)	1.4 mg/L (≈ 4.03 µM)	20 mg/L (≈ 57.6 µM)	70 mg/L (≈ 202 µM)	> 10 mg/L	70 mg/L (≈ 202 µM)	150 mg/L (≈ 432 µM)	70 mg/L (≈ 202 µM)	> 100 mg/L	0.4 mg/L (≈ 1.15 µM)	40 mg/L (≈ 115 µM)	2 mg/L (≈ 5.76 µM)	0.4 mg/L (≈ 1.15 µM)	> 400 µg/mL	–	–	–
Nc1nc2c(ncn2COCCO)c(=O)[nH]1 [ACYCLOVIR]	> 200 mg/L	–	–	–	–	–	20 mg/L (≈ 88.8 µM)	–	–	–	–	–	–	–	–	–	–	–	–
Nc1nc2c(ncn2COC(CO)CO)c(=O)[nH]1 [GANCICLOVIR]	> 200 mg/L	0.072 mg/L (≈ 0.282 µM)	6.2 mg/L (≈ 24.3 µM)	0.02 mg/L (≈ 0.0784 µM)	0.1 mg/L (≈ 0.392 µM)	–	2.9 mg/L (≈ 11.4 µM)	–	–	–	–	–	0.9 mg/L (≈ 3.53 µM)	–	–	–	–	–	–
O=c1[nH]c(=O)n(C2COC(CO)C(O)C2)cc1F (centres undefined)	> 50 mg/L	> 40 mg/L	> 40 mg/L	40 mg/L (≈ 154 µM)	> 40 mg/L	–	> 40 mg/L	> 400 mg/L	> 400 mg/L	> 400 mg/L	> 400 mg/L	> 400 mg/L	40 mg/L (≈ 154 µM)	> 400 mg/L	> 400 mg/L	> 400 µg/mL	–	–	MIC (E6SM [17]): 300 mg/L (≈ 1150 µM)
O=c1[nH]c(=O)n(C2COC(CO)C(O)C2)cc1I (centres undefined)	> 50 mg/L	> 100 mg/L	> 40 mg/L	> 100 mg/L	> 100 mg/L	–	> 40 mg/L	0.7 mg/L (≈ 1.9 µM)	0.4 mg/L (≈ 1.09 µM)	0.4 mg/L (≈ 1.09 µM)	> 400 mg/L	0.04 mg/L (≈ 0.109 µM)	> 100 mg/L	0.01 mg/L (≈ 0.0272 µM)	0.02 mg/L (≈ 0.0543 µM)	> 400 µg/mL	200 mg/L (≈ 543 µM)	–	MIC (E6SM [19]): 4 mg/L (≈ 10.9 µM)
O=c1ccn([C@H]2C[C@H](O)[C@@H](CO)O2)c(=O)[nH]1 [DEOXYURIDINE]	–	–	–	–	–	–	–	–	–	–	–	–	–	–	–	–	–	–	Ki (Mus musculus): 110 µM
CCc1cn(C2COC(CO)C(O)C2)c(=O)[nH]c1=O (centres undefined)	> 50 mg/L	> 50 mg/L	> 50 mg/L	> 50 mg/L	> 50 mg/L	0.4 mg/L (≈ 1.48 µM)	> 50 mg/L	–	0.4 mg/L (≈ 1.48 µM)	–	> 400 mg/L	–	> 50 mg/L	–	0.02 mg/L (≈ 0.074 µM)	> 400 µg/mL	200 mg/L (≈ 740 µM)	–	–
Nc1nc(=O)n(C2COC(CO)C(O)C2)cc1I (centres undefined)	> 50 mg/L	> 40 mg/L	> 40 mg/L	> 40 mg/L	–	70 mg/L (≈ 191 µM)	> 40 mg/L	20 mg/L (≈ 54.5 µM)	7 mg/L (≈ 19.1 µM)	20 mg/L (≈ 54.5 µM)	300 mg/L (≈ 817 µM)	2 mg/L (≈ 5.45 µM)	7.6 mg/L (≈ 20.7 µM)	0.7 mg/L (≈ 1.91 µM)	2 mg/L (≈ 5.45 µM)	> 400 µg/mL	150 mg/L (≈ 409 µM)	> 400 mg/L	–
Nc1nc(=O)n(C2COC(CO)C(O)C2)cc1F (centres undefined)	2 mg/L (≈ 7.71 µM)	3.5 mg/L (≈ 13.5 µM)	0.5 mg/L (≈ 1.93 µM)	–	5 mg/L (≈ 19.3 µM)	–	0.9 mg/L (≈ 3.47 µM)	–	2 mg/L (≈ 7.71 µM)	–	0.07 mg/L (≈ 0.27 µM)	–	7 mg/L (≈ 27 µM)	–	0.2 mg/L (≈ 0.771 µM)	> 400 µg/mL	0.2 mg/L (≈ 0.771 µM)	> 200 mg/L	MIC (E6SM [19]): 2 mg/L (≈ 7.71 µM); IC50 (HEL [21]): 2.9 mg/L
Nc1nc(N)c2ncn(C3COC(CO)C(O)C3)c2n1 (centres undefined)	25 mg/L (≈ 89.2 µM)	2 mg/L (≈ 7.14 µM)	0.8 mg/L (≈ 2.85 µM)	1.2 mg/L (≈ 4.28 µM)	2.4 mg/L (≈ 8.56 µM)	0.7 mg/L (≈ 2.5 µM)	2 mg/L (≈ 7.14 µM)	–	0.7 mg/L (≈ 2.5 µM)	–	7 mg/L (≈ 25 µM)	–	5 mg/L (≈ 17.8 µM)	–	0.2 mg/L (≈ 0.714 µM)	> 400 µg/mL	7 mg/L (≈ 25 µM)	> 200 mg/L	–
Nc1ncnc2c1ncn2C[C@@H](CO)OCP(=O)(O)O	–	–	–	–	–	1 mg/L (≈ 3.3 µM)	–	0.07 mg/L (≈ 0.231 µM)	0.02 mg/L (≈ 0.066 µM)	0.1 mg/L (≈ 0.33 µM)	1 mg/L (≈ 3.3 µM)	2 mg/L (≈ 6.6 µM)	–	0.2 mg/L (≈ 0.66 µM)	0.2 mg/L (≈ 0.66 µM)	> 400 µg/mL	0.7 mg/L (≈ 2.31 µM)	> 400 mg/L	–
Nc1nc(=O)n(C2COC(CO)C(O)C2)cc1Cl (centres undefined)	> 50 mg/L	> 40 mg/L	> 40 mg/L	40 mg/L (≈ 145 µM)	> 40 mg/L	300 mg/L (≈ 1090 µM)	> 40 mg/L	300 mg/L (≈ 1090 µM)	300 mg/L (≈ 1090 µM)	300 mg/L (≈ 1090 µM)	> 400 mg/L	300 mg/L (≈ 1090 µM)	> 40 mg/L	150 mg/L (≈ 544 µM)	300 mg/L (≈ 1090 µM)	> 400 µg/mL	–	–	–
